In the assay the target is T1, NAD-dependent protein deacetylase sirtuin-2 (Homo sapiens, UniProt Q8IXJ6).
T1 sequence (Q8IXJ6 whole entry): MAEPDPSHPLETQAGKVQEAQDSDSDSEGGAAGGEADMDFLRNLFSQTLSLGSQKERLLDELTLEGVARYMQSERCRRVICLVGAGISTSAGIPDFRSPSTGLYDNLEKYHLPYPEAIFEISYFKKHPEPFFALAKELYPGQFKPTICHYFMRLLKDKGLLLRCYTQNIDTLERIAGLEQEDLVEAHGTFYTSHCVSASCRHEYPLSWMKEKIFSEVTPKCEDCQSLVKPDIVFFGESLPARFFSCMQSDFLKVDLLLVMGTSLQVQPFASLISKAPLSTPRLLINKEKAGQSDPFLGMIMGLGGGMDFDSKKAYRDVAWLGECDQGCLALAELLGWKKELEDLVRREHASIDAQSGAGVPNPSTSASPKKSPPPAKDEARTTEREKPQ
Description: Inhibition of recombinant GST-tagged SIRT2 at 200 uM after 1 hr by Fluor de Lys-based fluorescence assay. A digest of the protocol:
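Single-point Fluor de Lys test at 200 μM: GST-SIRT1 (40 μM KI177 substrate) or GST-SIRT2 (138 μM KI179 substrate), 500 μM NAD+, BSA-supplemented buffer, 5 min rt preincubation, enzyme-started 1 h at 37 °C. Developer with 2 mM nicotinamide 45 min 37 °C; fluorescence ex 355/em 460 nm. Percent inhibition ± standard deviation.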

In the case of `CC(=S)NCCCC[C@H](NC(=O)OCc1ccccc1)C(=O)NC1CCCCC1`, the Inhibition was determined as 57.2%.
To `CC(=S)NCCCC[C@H](NC(=O)[C@H](N)Cc1ccccc1)C(=O)N[C@@H](C)C(=O)O` belongs 22.4%; to `CC(=S)NCCCC[C@H](N)C(=O)N[C@@H](C)C(=O)O`, 2%.

Values taken from BindingDB's records for doi:10.1021/jm200590k (University of Eastern Finland, 2011).
